Test results from publication PMC4339548 (Clinica chimica acta; international journal of clinical …, 2015).
Like-named read-outs stand apart in the source and are kept apart here.

Columns and labels:
[1] = Urinary excretion of oral sugar probes; format: in vivo, human; settings: for Percent urinary excretion of oral sugar probe: healthy subjects, oral cocktail, mean ± SD/SE; for Lactulose/Mannitol Ratio / Percent urinary excretion of oral sugar probe corrected for CrCl / Sucralose/Lactulose Ratio: mean ± SE; for % Total (of 24 h urinary excretion) corrected for CrCl / % Total (cum) corrected for CrCl: normalized for CrCl; for % Total (of 24 h urinary excretion) / % Total (cumulative): not normalized; for Percent urinary excretion of oral sugar probe corrected for CrCl: percent excretion divided by creatinine clearance; for % Total (cum) corrected for CrCl / % Total (cumulative): cumulative first 12 h; for Range of tertile means of 24 h percent excretion of oral dose: data divided into 3 tertile groups, lowest to highest excretion
[2] = format: in vivo, human; settings: 24 h
How it was run: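 Age- and BMI-matched controls and patients fasted overnight and emptied their bladders. At 6 AM they took 2 g mannitol, 7.5 g lactulose and 40 g sucrose in 8 oz water, plus 1 g sucralose in 2 capsules. Fasting continued 2 h, with no "diet" foods or drinks from 48 h before through the test. Urine was pooled over 24 h and sugars were measured as alditol acetates by GC (DB-225MS). Results were expressed as % of oral dose and as the sucralose/lactulose ratio.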

[3] = ref [18], cited from earlier work
[4] = 12-24 hour, listed as lactulose
[5] = 12-24 hour, listed as sucralose

Row | Compound | Percent urinary excretion of oral sugar probe ([1]; 0-5 hour urine collection) | % Total (of 24 h urinary excretion) corrected for CrCl ([1]; 0-5 hour) | % Total (of 24 h urinary excretion) ([1]; 0-5 hour) | Percent urinary excretion of oral sugar probe corrected for CrCl ([1]; 0-5 hour) | Percent urinary excretion of oral sugar probe ([1]; 0-24 hour urine collection) | % Total (of 24 h urinary excretion) corrected for CrCl ([1]; 0-24 hour) | % Total (of 24 h urinary excretion) ([1]; 0-24 hour) | Percent urinary excretion of oral sugar probe corrected for CrCl ([1]; 0-24 hour) | Percent urinary excretion of oral sugar probe ([1]; 5-12 hour urine collection) | % Total (of 24 h urinary excretion) corrected for CrCl ([1]; 5-12 hour) | % Total (of 24 h urinary excretion) ([1]; 5-12 hour) | Percent urinary excretion of oral sugar probe corrected for CrCl ([1]; 5-12 hour) | Percent urinary excretion of oral sugar probe ([1]; 12-24 hour urine collection) | % Total (of 24 h urinary excretion) corrected for CrCl ([1]; 12-24 hour) | % Total (of 24 h urinary excretion) ([1]; 12-24 hour) | Percent urinary excretion of oral sugar probe corrected for CrCl ([1]; 12-24 hour) | % Total (cum) corrected for CrCl [1] | % Total (cumulative) [1] | Range of tertile means of 24 h percent excretion of oral dose [1] | further results
1 | OC[C@H]1O[C@@H](O[C@@H]2[C@@H](CO)O[C@](O)(CO)[C@H]2O)[C@H](O)[C@@H](O)[C@H]1O [Lactulose, 4-o-β-D-galactopyranosyl-D-fructofuranose] | 0.95 ± 0.6% | 30% | 29.3% | 0.012 ± 0.001 | 3.11 ± 0.2% | 100% | 100% | 0.04 ± 0.002 | 1.1 ± 0.19% | 32.4% | 26.8% | 0.012 ± 0.002 | 1.4 ± 0.1% | 40% | 43.9% | 0.016 ± 0.001 | 60% | 56.1% | 0.5%-1.7% | Lactulose/Mannitol Ratio ([1]; 0-5 hour urine): 0.065 ± 0.05; Lactulose/Mannitol Ratio ([1]; 0-5 hour urine, listed as lactulose): .065; % Total (of 24 h urinary excretion) ([1]; 0-5 hour, listed as lactulose): 29.3%; Lactulose/Mannitol Ratio ([1]; 0-24 hour urine): 0.124 ± 0.010; Lactulose/Mannitol Ratio ([1]; 0-24 hour urine, listed as lactulose): 0.124; Lactulose/Mannitol Ratio ([1]; 5-12 hour urine): 0.25 ± 0.03; Lactulose/Mannitol Ratio ([1]; 5-12 hour urine, listed as lactulose): 0.25; Lactulose/Mannitol Ratio ([1]; 12-24 hour urine): 0.534 ± 0.11; Lactulose/Mannitol Ratio ([1]; 12-24 hour urine, listed as lactulose): 0.534; % Total (of 24 h urinary excretion) corrected for CrCl [1, 4]: 40%; % Total (of 24 h urinary excretion) [1, 4]: 43.9%; Variation of lactulose/mannitol (L/M) ratio over 24 h ([1]; across collection segments, peak in second 12 hours): more than 8 fold
2 | OC[C@@H](O)[C@@H](O)[C@H](O)[C@H](O)CO [Mannitol, D-mannitol] | 15.6 ± 0.8% | 52.9% | 61.5% | 0.18 ± 0.01 | 28.9 ± 1.3% | 99% | 100% | 0.34 ± 0.029 | 6.03 ± 0.96% | 22.6% | 20% | 0.077 ± 0.01 | 6.4 ± 1.3% | 23.5% | 18.5% | 0.08 ± 0.016 | 75.5% | 81.5% | – | % Total (of 24 h urinary excretion) corrected for CrCl ([1]; 0-5 hour, listed as mannitol): 52.9%; % Total (of 24 h urinary excretion) ([1]; 0-5 hour, listed as mannitol): 61.5%; % Total (of 24 h urinary excretion) corrected for CrCl ([1]; 12-24 hour, listed as mannitol): 23.5%; % Total (of 24 h urinary excretion) ([1]; 12-24 hour, listed as mannitol): 18.5%
3 | OC[C@H]1O[C@H](O[C@]2(CCl)O[C@H](CCl)[C@@H](O)[C@@H]2O)[C@H](O)[C@@H](O)[C@H]1Cl [Sucralose, 1,6-dichloro-1,6-dideoxy-β-D-fructofuranosyl-4-chloro-4-deoxy-α-D-glucopyranoside] | 0.5 ± 0.8% | 33.3% | 35.9% | 0.005 ± 0.001 | 1.23 ± 0.14% | 99.5% | 100% | 0.015 ± 0.002 | 0.51 ± 0.13% | 38% | 29.7% | 0.0057 ± 0.001 | 0.3 ± 0.04% | 28.2% | 34.4% | 0.004 ± 0.0006 | 71.3% | 65.6% | 0.4%-2.4% | mean urinary excretion sucralose/lactulose ratio ([2]; Parkinson's disease patients (N=9), p ≤ 0.001 vs controls): 0.48 ± 0.1; mean urinary excretion sucralose/lactulose ratio ([2]; healthy controls (N=10)): 0.21± 0.1; 24 h mean urinary excretion sucralose value ([3]; Parkinson's disease patients (N=9), p ≤ 0.015 vs controls): 1.12 ± 0.1; 24 h mean urinary excretion sucralose value ([3]; healthy controls (N=10), BMI/age-matched): 0.58 ± 0.1; Sucralose/Lactulose Ratio ([1]; 0-5 hour urine): 0.53 ± 0.10; Sucralose/Lactulose Ratio ([1]; 0-5 hour urine, listed as sucralose): 0.53; % Total (of 24 h urinary excretion) corrected for CrCl ([1]; 0-5 hour, listed as sucralose): 33.3%; % Total (of 24 h urinary excretion) ([1]; 0-5 hour, listed as sucralose): 35.9%; Sucralose/Lactulose Ratio ([1]; 0-24 hour urine): 0.49 ± 0.08; Sucralose/Lactulose Ratio ([1]; 0-24 hour urine, listed as sucralose): 0.49; Sucralose/Lactulose Ratio ([1]; 5-12 hour urine): 0.54 ± 0.13; Sucralose/Lactulose Ratio ([1]; 5-12 hour urine, listed as sucralose): 0.54; Sucralose/Lactulose Ratio ([1]; 12-24 hour urine): 0.36 ± 0.06; Sucralose/Lactulose Ratio ([1]; 12-24 hour urine, listed as sucralose): 0.36; % Total (of 24 h urinary excretion) corrected for CrCl [1, 5]: 28.2%; % Total (of 24 h urinary excretion) [1, 5]: 34.4%
4 | OC[C@H]1O[C@@](CO)(O[C@H]2O[C@H](CO)[C@@H](O)[C@H](O)[C@H]2O)[C@@H](O)[C@@H]1O [Sucrose, α-D-glucopyranosyl-β-D-fructofuranoside] | 0.5 ± 0.15% | 26.9% | 29.6% | 0.006 ± 0.0007 | 1.82 ± 0.17% | 94.6% | 100% | 0.0223 ± 0.002 | – | 26.9% | 27.4% | 0.006 ± 0.001 | 0.8 ± 0.7% | 40.8% | 43% | 0.009 ± 0.0009 | 53.8% | 57% | 0.3%-0.6% | –
